# Data published in ChEMBL document CHEMBL1250484, “Synthesis and antioxidant activity of quinolinobenzothiazinones” (2010).
# What was measured:
# [1] = species on record: Mus musculus; assay: Antioxidant activity in Swiss albino mouse assessed as lipid peroxidation level measured per mg of tissue after 7 days; format: functional, organism-based
# In short: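 Male random-bred Swiss albino mice (24 ± 2 g) dosed orally once daily for 7 days with compound in 0.1 ml double-distilled water; controls water only. Liver perfused with cold 0.9% NaCl, homogenized 10% w/v in tris-KCl pH 7.4. TBARS: sample with tris-KCl, 30% TCA, 52 mM TBA, 25 min at 80 °C, centrifuged; supernatant read at 531.8 nm, expressed as malondialdehyde per mg protein.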
# [2] = Antioxidant activity assessed as ABTS radical scavenging activity after 2 mins; format: functional
# In short: (§1)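 ABTS radical cation made from 7 mM ABTS in deionized water plus potassium persulphate (2.45 mM), kept dark at room temperature 12–16 h, then diluted with ethanol to A734 0.700 ± 0.020. 1 ml of this added to 10 µl compound; absorbance at 734 nm read at 30 °C at 1–6 min after mixing. Triplicate determinations.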
# [3] = species on record: Mus musculus; assay: Antioxidant activity in Swiss albino mouse assessed as reduced glutathione level measured per mg of tissue after 7 days; format: functional
# In short: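 Male Swiss albino mice (24 ± 2 g) given compound orally in 0.1 ml double-distilled water daily for 7 days; controls got water. Perfused liver homogenized 10% w/v in tris-KCl pH 7.4, precipitated with 25% TCA, centrifuged. 0.1 ml supernatant mixed with 2 ml 0.6 mM DTNB and 0.9 ml […] pH 8.0; absorbance at 412 nm for GSH.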
# [4] = tested on: Radical scavenging activity; assay: Antioxidant activity assessed as DPPH radical scavenging activity at 1 mg/ml; format: functional
# In short: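 Compound stock 1 mg/ml in methanol; 50 µl added to 5 ml 0.004% methanolic DPPH. Incubated 30 min in dark at room temperature, absorbance at 517 nm against blank. Percent inhibition calculated by formula; triplicate.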
# [5] = Antioxidant activity assessed as ABTS radical scavenging activity after 1 min; format: functional; in short: as §1
# [6] = Antioxidant activity assessed as ABTS radical scavenging activity after 6 mins; format: functional; in short: as §1
# [7] = Antioxidant activity assessed as ABTS radical scavenging activity after 4 mins; format: functional; in short: as §1
Structure (SMILES),Activity [1] [nmol],deltaA [2],Activity [3] [nmol],inhibition [4] [%],deltaA [5],deltaA [6],deltaA [7]
Cc1ccc2[nH]c(=O)c3c(c2c1)Nc1c(C)cccc1S3,6.69,0.52,4.5,8.33,0.56,0.52,0.52
COc1cccc2c3c(c(=O)[nH]c12)Sc1cc(Br)ccc1N3,6.51,0.098,5.01,53.8,0.141,0.095,0.098
Cc1ccc2[nH]c(=O)c3c(c2c1)Nc1c(cccc1C(F)(F)F)S3,6.53,0.318,4.9,22.4,0.328,0.318,0.318
Cc1cccc2c1Nc1c(c(=O)[nH]c3c(C)cccc13)S2,6.72,0.61,4.51,2.71,0.62,0.61,0.61
COc1cccc2c1Nc1c(c(=O)[nH]c3c(OC)cccc13)S2,6.81,0.052,4.8,54.3,0.055,0.052,0.052
Cc1ccc2[nH]c(=O)c3c(c2c1)Nc1ccc(Br)cc1S3,6.42,0.406,5,13.7,0.412,0.406,0.406
